Reference: ChEMBL document CHEMBL3621143, “Discovery of BMS-641988, a Novel Androgen Receptor Antagonist for the Treatment of Prostate Cancer” (ACS Med Chem Lett, 2015)
Active and inactive are the calls of the source. No cut-off for these calls is given here.

Legend:
[1] = Clearance in mouse at 5 mg/kg, iv and 10 mg/kg, po; type: ADME, organism-based; conditions: in vivo
Method in brief: (§1)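 Single IV and oral doses in mouse and rat (IV 5, PO 10 mg/kg) and dog (IV 1, PO 2 mg/kg). Half-life, clearance, AUC0-∞ (µM*h) and %F derived from the plasma profiles.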

[2] = Drug metabolism in monkey hepatocytes assessed per 10^6 cells; type: ADME, cell-based, Macaca mulatta, Hepatocyte; conditions: rhesus monkey
Method in brief: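 Metabolic rate in mouse, rat, dog, monkey and human hepatocyte incubations, expressed as pmol/min/10^6 cells.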

Cytochrome P450 1A2 = biological target: T1, Cytochrome P450 1A2 (Homo sapiens, UniProt P05177); experiment: Inhibition of human CYP1A2; type: ADME
T1 sequence (P05177 whole entry): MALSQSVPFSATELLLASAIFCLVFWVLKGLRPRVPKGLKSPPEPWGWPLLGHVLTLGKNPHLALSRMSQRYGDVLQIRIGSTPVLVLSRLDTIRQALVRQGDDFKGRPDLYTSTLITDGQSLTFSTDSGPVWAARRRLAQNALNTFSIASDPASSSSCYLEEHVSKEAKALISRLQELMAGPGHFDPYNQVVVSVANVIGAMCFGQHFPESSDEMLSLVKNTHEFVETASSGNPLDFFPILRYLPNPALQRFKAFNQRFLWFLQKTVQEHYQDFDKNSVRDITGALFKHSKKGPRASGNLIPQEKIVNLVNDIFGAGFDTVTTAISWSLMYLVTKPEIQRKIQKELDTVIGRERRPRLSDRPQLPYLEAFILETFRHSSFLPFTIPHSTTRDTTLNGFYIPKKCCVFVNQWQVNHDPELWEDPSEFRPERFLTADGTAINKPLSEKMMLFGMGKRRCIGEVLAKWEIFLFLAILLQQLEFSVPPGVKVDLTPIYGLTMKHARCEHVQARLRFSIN

[3] = Fraction unbound in mouse plasma by equilibrium dialysis method; type: ADME, cell-free
Method in brief: (§2)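 Plasma protein binding measured by equilibrium dialysis in mouse, rat, dog and human plasma, reported as % free.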

[4] = AUC (0 to infinity) in dog at 2 mg/kg, po; type: ADME, organism-based, Canis lupus familiaris; design: dose 2 mg/kg, time infinity, route oral; conditions: in vivo; method in brief: as §1
CWR22 = experiment: Antitumor activity against bicalutamide-resistant human CWR22 cells in Balb/c athymic (nu/nu) mouse CWR22-BMSLD1 prostate cancer xenograft model assessed as tumor growth inhibition at 90 mg/kg, po qd administered for 45 days measured for 10 days during compound dosing; type: functional, organism-based
Method in brief: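 CWR22-BMSLD1 human prostate cancer xenograft. Oral once-daily dosing at 90 mg/kg for 45 days, or at 150 mg/kg for 35 days, with a vehicle group. Median tumor volume (mm3) tracked against days post implant.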

hERG = hERG (Homo sapiens, UniProt Q12809); experiment: Inhibition of human ERG at 30 uM relative to control
Chain of hERG (Q12809 whole entry): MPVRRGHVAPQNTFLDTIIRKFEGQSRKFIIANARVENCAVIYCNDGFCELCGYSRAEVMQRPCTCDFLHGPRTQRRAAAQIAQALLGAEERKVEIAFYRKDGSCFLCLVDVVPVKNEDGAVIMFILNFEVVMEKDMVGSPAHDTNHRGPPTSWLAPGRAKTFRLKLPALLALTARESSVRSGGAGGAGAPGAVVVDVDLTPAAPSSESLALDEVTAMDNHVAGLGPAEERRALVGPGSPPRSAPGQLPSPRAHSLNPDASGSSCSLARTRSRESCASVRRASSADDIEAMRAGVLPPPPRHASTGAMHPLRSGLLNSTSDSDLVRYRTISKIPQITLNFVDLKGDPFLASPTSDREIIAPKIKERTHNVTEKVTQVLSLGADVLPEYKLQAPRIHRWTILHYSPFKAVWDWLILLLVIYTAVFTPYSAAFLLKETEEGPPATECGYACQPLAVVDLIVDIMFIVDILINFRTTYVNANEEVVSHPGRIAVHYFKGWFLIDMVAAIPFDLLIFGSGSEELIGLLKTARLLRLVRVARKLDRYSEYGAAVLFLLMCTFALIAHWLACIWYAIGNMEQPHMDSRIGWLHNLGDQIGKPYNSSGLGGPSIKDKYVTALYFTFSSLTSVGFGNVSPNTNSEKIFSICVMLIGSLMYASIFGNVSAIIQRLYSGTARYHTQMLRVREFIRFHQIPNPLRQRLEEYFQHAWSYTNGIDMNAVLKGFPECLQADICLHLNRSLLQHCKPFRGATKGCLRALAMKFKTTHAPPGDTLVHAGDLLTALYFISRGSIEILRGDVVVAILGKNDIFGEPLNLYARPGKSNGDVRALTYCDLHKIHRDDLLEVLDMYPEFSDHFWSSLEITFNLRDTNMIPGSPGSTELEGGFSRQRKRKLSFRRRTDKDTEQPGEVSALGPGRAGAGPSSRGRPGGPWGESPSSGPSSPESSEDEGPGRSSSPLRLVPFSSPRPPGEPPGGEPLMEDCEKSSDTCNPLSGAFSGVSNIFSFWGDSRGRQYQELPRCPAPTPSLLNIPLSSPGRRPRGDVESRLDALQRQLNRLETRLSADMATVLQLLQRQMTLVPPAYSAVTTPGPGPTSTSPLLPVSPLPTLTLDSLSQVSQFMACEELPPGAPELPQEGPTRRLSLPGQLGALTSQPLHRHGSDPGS

Cytochrome P450 2B6 = biological target: T2, Cytochrome P450 2B6 (Homo sapiens, UniProt P20813); experiment: Inhibition of human CYP2B6; type: ADME
T2 sequence (P20813 whole entry): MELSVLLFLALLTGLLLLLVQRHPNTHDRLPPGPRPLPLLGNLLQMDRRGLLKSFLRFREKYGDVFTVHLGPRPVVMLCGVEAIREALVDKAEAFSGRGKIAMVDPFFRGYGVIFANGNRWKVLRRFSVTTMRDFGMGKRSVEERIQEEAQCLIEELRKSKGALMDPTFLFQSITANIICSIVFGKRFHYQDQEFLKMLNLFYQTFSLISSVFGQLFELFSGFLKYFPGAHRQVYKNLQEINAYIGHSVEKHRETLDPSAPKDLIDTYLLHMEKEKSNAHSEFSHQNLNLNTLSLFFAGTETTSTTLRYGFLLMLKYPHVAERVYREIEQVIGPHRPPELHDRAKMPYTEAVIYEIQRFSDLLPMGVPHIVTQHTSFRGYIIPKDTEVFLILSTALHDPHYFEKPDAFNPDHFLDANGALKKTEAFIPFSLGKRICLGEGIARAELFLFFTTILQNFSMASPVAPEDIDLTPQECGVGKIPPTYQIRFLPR

[5] = Plasma concentration in immature Sprague-Dawley rat prostate weight model at 1 mg/kg, po qd administered for 4 days measured 2 hrs post last dose on day 4; type: ADME, organism-based
Method in brief: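 Immature rat prostate weight model, oral dosing once daily at 1 or 10 mg/kg for 4 days. Plasma drug concentration (µM) measured 2 hours post-dose on day 4, n=3.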

Rattus norvegicus = experiment: In vivo antagonist activity at androgen receptor in immature Sprague-Dawley rat prostate weight model assessed as testosterone propionate-induced weight of seminal vesicles over full body weight at 1 mg/kg, po qd administered for 4 days; type: functional; design: scale not given: the % may be the effect or the level left
Method in brief: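 Immature rat prostate weight PK/PD model. Oral dosing once daily at 1 or 10 mg/kg for 4 days. Seminal vesicle weight expressed as % of full body weight, n=3, scaled so testosterone-treated control = 100% and sham = 10%.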

[6] = Oral bioavailability in rat at 10 mg/kg; type: ADME, organism-based; conditions: in vivo; method in brief: as §1
Cytochrome P450 2C8 = biological target: T3, Cytochrome P450 2C8 (Homo sapiens, UniProt P10632); experiment: Inhibition of human CYP2C8; type: ADME
T3 sequence (P10632 whole entry): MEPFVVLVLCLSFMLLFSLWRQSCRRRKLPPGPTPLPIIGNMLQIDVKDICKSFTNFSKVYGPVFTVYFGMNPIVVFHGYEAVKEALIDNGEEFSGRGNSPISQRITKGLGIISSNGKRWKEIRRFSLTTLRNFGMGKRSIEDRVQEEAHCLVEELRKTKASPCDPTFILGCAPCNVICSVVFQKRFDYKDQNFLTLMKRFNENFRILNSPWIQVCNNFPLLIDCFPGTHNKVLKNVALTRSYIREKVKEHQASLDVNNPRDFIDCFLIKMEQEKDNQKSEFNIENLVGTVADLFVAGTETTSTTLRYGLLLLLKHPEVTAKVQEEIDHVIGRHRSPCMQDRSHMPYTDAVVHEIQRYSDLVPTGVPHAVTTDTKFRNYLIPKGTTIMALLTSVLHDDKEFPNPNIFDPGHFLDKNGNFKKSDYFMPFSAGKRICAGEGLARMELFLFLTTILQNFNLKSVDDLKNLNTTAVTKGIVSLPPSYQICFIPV

[7] = Half life in rat at 5 mg/kg, iv and 10 mg/kg, po; type: ADME, organism-based; conditions: in vivo; method in brief: as §1
Cytochrome P450 2C9 = Cytochrome P450 2C9 (Homo sapiens, UniProt P11712); experiment: Inhibition of human CYP2C9; type: ADME
Chain of Cytochrome P450 2C9 (P11712 whole entry): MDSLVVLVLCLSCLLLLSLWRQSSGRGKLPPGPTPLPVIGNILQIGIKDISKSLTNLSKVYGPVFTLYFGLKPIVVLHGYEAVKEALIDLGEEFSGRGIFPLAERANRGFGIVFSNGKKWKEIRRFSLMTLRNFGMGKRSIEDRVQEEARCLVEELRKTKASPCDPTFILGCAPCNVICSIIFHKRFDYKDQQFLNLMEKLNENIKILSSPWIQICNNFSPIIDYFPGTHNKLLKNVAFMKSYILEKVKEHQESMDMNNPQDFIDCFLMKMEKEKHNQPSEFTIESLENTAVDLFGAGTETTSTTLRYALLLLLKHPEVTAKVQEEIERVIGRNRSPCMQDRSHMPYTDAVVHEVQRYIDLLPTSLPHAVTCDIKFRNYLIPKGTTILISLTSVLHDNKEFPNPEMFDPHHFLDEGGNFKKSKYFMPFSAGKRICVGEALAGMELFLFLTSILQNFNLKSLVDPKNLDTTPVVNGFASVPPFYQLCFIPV

[8] = Fraction unbound in human plasma by equilibrium dialysis method; type: ADME, cell-free; method in brief: as §2
[9] = Oral bioavailability in mouse at 10 mg/kg; type: ADME, organism-based; conditions: in vivo; method in brief: as §1
[10] = AUC (0 to infinity) in dog at 1 mg/kg, iv; type: ADME, organism-based, Canis lupus familiaris; design: dose 1 mg/kg, route intravenous, time infinity; conditions: in vivo; method in brief: as §1

Q: With `CCS(=O)(=O)N[C@@H]1C[C@]2(C)O[C@]1(C)[C@@H]1C(=O)N(c3ccc(C#N)c(C(F)(F)F)c3)C(=O)[C@@H]12` as the molecule, how does the clearance [1] read?
A: 4.5 mL/min/kg

Q: And the Drug metabolism [2]?
A: 1 pmol/min

Q: And the IC50 (Cytochrome P450 1A2)?
A: > 40 µM

Q: And the fraction unbound [3]?
A: 0.148

Q: What about the AUC(0-inf) [4] of the same molecule?
A: 160 µM·h

Q: And the TGI (CWR22)?
A: inactive

Q: And the inhibition at 30 µM (hERG)?
A: 0%

Q: What about the IC50 (Cytochrome P450 2B6) of the same molecule?
A: > 40 µM

Q: And the concentration at 2 h [5]?
A: 790 nM

Q: What about the Activity (Rattus norvegicus) of the same molecule?
A: 58%

Q: What about the bioavailability [6] of the same molecule?
A: 63.9%

Q: And the IC50 (Cytochrome P450 2C8)?
A: > 40 µM

Q: What about the half-life [7] of the same molecule?
A: 3.7 h

Q: What about the IC50 (Cytochrome P450 2C9) of the same molecule?
A: > 40 µM

Q: What about the fraction unbound [8] of the same molecule?
A: 0.104

Q: And the bioavailability [9]?
A: 94.7%

Q: What about the AUC(0-inf) [10] of the same molecule?
A: 102 µM·h
